In brackets after ≈: the same amount, converted by molar mass.
What was measured:
MRSA3 = assay: In vitro antibacterial activity; assay type: cell-based; conditions: Staphylococcus aureus
[1] = comparison value for vancomycin ref 18, 19; cited from earlier work
MRSA2 = assay: In vitro antibacterial activity; assay type: cell-based, Staphylococcus aureus
MRSA4 = assay: In vitro antibacterial activity; assay type: cell-based; conditions: Staphylococcus aureus
MRSA5 = assay: In vitro antibacterial activity; assay type: cell-based; conditions: Staphylococcus aureus
MRSA1 [2] = assay: In vivo antibacterial activity, survival of MRSA1 infected mice; set-up: species or system BALB/c mice; conditions: for survival (%): final survival rate after 7 days
Procedure, shortened: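 Female BALB/c mice (6–8 weeks, 18-22 g) were housed under SPF conditions. They were infected via the tail vein with 0.1 mL of a Columbia broth culture of clinical MRSA1 diluted to OD600 1.5. One hour later, test compound or vancomycin was given IV at 2.5, 10 or 40 mg/kg; an untreated model group was included. Deaths were recorded daily for 7 days to build survival curves. Tissues were examined by H&E histology.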

MRSA1 [3] = assay: In vitro antibacterial activity; assay type: cell-based; conditions: Staphylococcus aureus

For CN[C@H](CC(C)C)C(=O)N[C@H]1C(=O)N[C@@H](CC(N)=O)C(=O)N[C@H]2C(=O)N[C@H]3C(=O)N[C@H](C(=O)N[C@H](C(=O)O)c4cc(O)cc(O)c4-c4cc3ccc4O)[C@H](O)c3ccc(c(Cl)c3)Oc3cc2cc(c3O[C@@H]2O[C@H](CO)[C@@H](O)[C@H](O)[C@H]2O[C@H]2C[C@](C)(N)[C@H](O)[C@H](C)O2)Oc2ccc(cc2Cl)[C@H]1O [vancomycin], the MIC (MRSA3) is listed as 512 µg/mL (≈ 353 µM), the “half-life (T1/2)” value [1] is listed as 4.3 ± 1.9 h and the MIC (MRSA2; Staphylococcus aureus) is listed as greater than 512 µg/mL. It also gave an MIC (MRSA2; clinical isolate MRSA2) greater than 512 µg/mL, an MIC (MRSA4) of 256 µg/mL (≈ 177 µM) and an MIC (MRSA5) of 256 µg/mL (≈ 177 µM). The “survival (%)” value (MRSA1 [2]; 2.5 mg/kg (low-dose)) was 0%, the “number of mice surviving” value (MRSA1 [2]; 2.5 mg/kg via tail vein, day1, 6 mice) was 3 and the “number of mice surviving” value (MRSA1 [2]; 2.5 mg/kg via tail vein, day2, 6 mice) was 2. The “number of mice surviving” value (MRSA1 [2]; 2.5 mg/kg via tail vein, day3, 6 mice) was 2, the “number of mice surviving” value (MRSA1 [2]; 2.5 mg/kg via tail vein, day4, 6 mice) was 2 and the “number of mice surviving” value (MRSA1 [2]; 2.5 mg/kg via tail vein, day5, 6 mice) was 1. For the same compound, the “number of mice surviving” value (MRSA1 [2]; 2.5 mg/kg via tail vein, day6, 6 mice) was 1, the “number of mice surviving” value (MRSA1 [2]; 2.5 mg/kg via tail vein, day7, 6 mice) was 0 and the “survival (%)” value (MRSA1 [2]; 10 mg/kg (medium-dose)) was 16.7%. The “number of mice surviving” value (MRSA1 [2]; 10 mg/kg via tail vein, day1, 6 mice) was 6, the “number of mice surviving” value (MRSA1 [2]; 10 mg/kg via tail vein, day2, 6 mice) was 5 and the “number of mice surviving” value (MRSA1 [2]; 10 mg/kg via tail vein, day3, 6 mice) was 2. The “number of mice surviving” value (MRSA1 [2]; 10 mg/kg via tail vein, day4, 6 mice) was 2, the “number of mice surviving” value (MRSA1 [2]; 10 mg/kg via tail vein, day5, 6 mice) was 2 and the “number of mice surviving” value (MRSA1 [2]; 10 mg/kg via tail vein, day6, 6 mice) was 1. The “number of mice surviving” value (MRSA1 [2]; 10 mg/kg via tail vein, day7, 6 mice) was 1, the “survival (%)” value (MRSA1 [2]; 40 mg/kg (high-dose)) was 33.3% and the “number of mice surviving” value (MRSA1 [2]; 40 mg/kg via tail vein, day1, 6 mice) was 5. For the same compound, the “number of mice surviving” value (MRSA1 [2]; 40 mg/kg via tail vein, day2, 6 mice) was 5, the “number of mice surviving” value (MRSA1 [2]; 40 mg/kg via tail vein, day3, 6 mice) was 5 and the “number of mice surviving” value (MRSA1 [2]; 40 mg/kg via tail vein, day4, 6 mice) was 4. The “number of mice surviving” value (MRSA1 [2]; 40 mg/kg via tail vein, day5, 6 mice) was 2, the “number of mice surviving” value (MRSA1 [2]; 40 mg/kg via tail vein, day6, 6 mice) was 2 and the “number of mice surviving” value (MRSA1 [2]; 40 mg/kg via tail vein, day7, 6 mice) was 2. For the same compound, the ED50 (MRSA1 [2]; Mus musculus) was 59.7 mg/kg, the “kidney infection, H&E staining” value (MRSA1 [2]; high-dose (40 mg/kg)) was “severe kidney infection” and the “kidney infection, H&E staining” value (MRSA1 [2]; low-dose (2.5 mg/kg)) was “severe kidney infection”. For the same compound, the “kidney infection, H&E staining” value (MRSA1 [2]; medium-dose (10 mg/kg)) was “severe kidney infection” and the MIC (MRSA1 [3]) was 256 µg/mL (≈ 177 µM).

From paper PMC10413833 (ACS Omega, 2023)
